From PubChem
FN deposit inh = fibronectin deposition inhibition; AH1F fibroblasts, Alexa488-fibronectin deposition fluorescence, overnight; inhibition, % at 12.6 µM; 350,000 compounds, 0.086% hits; AID 743247;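 active = mean inhibition across replicates of 30% or more, regardless of how many single replicates reach that level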;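 also: positive control wells lacked labelled fibronectin entirely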
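Material: AH1F fibroblast monolayer depositing Alexa488-labelled fibronectin into matrix | Input: 10000 AH1F cells/well | Medium: DMEM plus 2% serum, read in PBS | Reagent: Alexa488-fibronectin, 24 nM final in well | Compound dosing: One dose per compound, pinned | Schedule: 1 h adhesion, overnight exposure | Measured by: Fluorescence at 485 nm excitation, 525 nm emission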
FGF22 binding = shifts melting point of recombinant human FGF22; Q9HCT0; recombinant FGF22 thermal shift, SYPRO orange fluorescence; percent of sucrose octasulfate shift, DMSO zero; activity (Tm shift, normalised), % at 9.99 µM; 340,000 compounds, 1.5% hits; AID 651658;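 active = mean Tm shift, scaled 0 neutral to 100 positive control, at about 1.3% or above, every replicate too, limit read from the data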
Ecoli rRNA inh = inhibitors of bacterial rRNA selective over humanized ribosomes; AID 720706; GFP signal change (wild-type ribosome), % (no concentration beside the values); E. coli WT GFP vs humanized-ribosome RFP mutants, fluorescence, 24 h; hits give low values; DMSO median 0, no signal -100; 350,000 compounds, 1.6% hits;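 active = significant combined selectivity score with lowered wild-type GFP, culture density cut under 30%, mutant RFP and density less affected; inactive = any of these conditions unmet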
Statin myotox sup = suppression of simvastatin myotoxicity | C2C12 myotubes + simvastatin, ATP luminescence, 48 h; scaled: DMSO 0, geranylgeraniol control 100 | rescue of ATP level, % at 7.49 µM | 330,000 compounds, 0.78% hits;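 active = mean ATP rescue above about 67%, or every replicate alone reaching that limit, limit read from the data, passing the limit was not always enough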;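 also: myotubes were challenged with 10 µM simvastatin during compound exposure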
E-sel inducer = induces E-selectin expression in human endothelial cells | AID 686992 | P16581 | 260,000 compounds, 0.37% hits | activation, % at 7.58 µM | HUVEC E-selectin immunofluorescence imaging; normalized: neutral wells 0, TNF-alpha wells 100;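 active = mean E-selectin-positive cell signal at least 10% of the positive control, reached in at least 60% of replicates, without over 20% cell loss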
Target sequence (P16581 whole entry, looked up): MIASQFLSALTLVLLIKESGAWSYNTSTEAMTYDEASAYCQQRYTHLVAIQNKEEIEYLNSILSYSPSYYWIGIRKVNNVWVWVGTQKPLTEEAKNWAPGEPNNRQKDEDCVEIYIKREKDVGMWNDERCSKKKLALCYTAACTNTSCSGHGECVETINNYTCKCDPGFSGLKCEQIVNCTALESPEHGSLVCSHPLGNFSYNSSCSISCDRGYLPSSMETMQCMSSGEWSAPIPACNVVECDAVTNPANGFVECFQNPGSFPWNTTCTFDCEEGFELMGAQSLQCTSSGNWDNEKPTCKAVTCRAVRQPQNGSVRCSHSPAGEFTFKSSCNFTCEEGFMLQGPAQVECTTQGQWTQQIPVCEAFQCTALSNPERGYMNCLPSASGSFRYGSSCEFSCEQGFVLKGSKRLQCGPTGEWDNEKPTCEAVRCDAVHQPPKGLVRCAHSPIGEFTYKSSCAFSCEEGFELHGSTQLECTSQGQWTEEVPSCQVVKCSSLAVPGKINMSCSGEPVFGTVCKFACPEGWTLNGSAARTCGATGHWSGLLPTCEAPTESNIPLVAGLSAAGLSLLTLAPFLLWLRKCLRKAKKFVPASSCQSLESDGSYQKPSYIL
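Test system – human umbilical vein endothelial cells (HUVEC), E-selectin induction · Input – 3,000 HUVEC seeded per well · Buffer or medium – EGM-2, gelatin · Compound dosing – single-point compound dose · Detection – immunofluorescence imaging · Measure – percent E-selectin-positive cells · Controls – TNF-alpha high, DMSO low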
SIRT5 block = inhibitors of human sirtuin-5 desuccinylase. Q9NXA8. 330,000 compounds, 1.1% hits. inhibition, % at 15 µM. Purified SirT5, succinyl-peptide AMC, trypsin-coupled fluorescence; in the data active = inhibition above about 15%
Active calls of the source: *; · = not tested or not shown; ! = not confirmed by another sample. Hits are enriched below; roughly 4% of the tested compounds scored in any of these assays.

SMILES	FN deposit inh	FGF22 binding	Ecoli rRNA inh	Statin myotox sup	E-sel inducer	SIRT5 block
COc1cc(NC(=S)N2CCN(Cc3ccccc3)CC2)cc(OC)c1	-2	·	·	·	·	·
CC(C)NC(=O)Nc1ccc2c(c1)CC(=O)N([C@@H](C)CO)C[C@H](C)[C@@H](CN(C)Cc1ccc(Cl)c(Cl)c1)O2	·	1	-10	27	-26	4
C[C@@H](NC(=O)C[C@H]1CC[C@H]2[C@@H](COC[C@@H](O)CN2Cc2ccc(C(F)(F)F)cc2)O1)c1ccccc1	15	0	-11	11	0	17*
COCCNC(=O)Cn1cnc2sc(C)c(S(=O)(=O)N3CCC(C)CC3)c2c1=O	-6	·	·	0	·	·
CCC(=O)NC(=S)Nc1ccc(NC(=O)c2cccc([N+](=O)[O-])c2C)cc1	0	·	·	·	·	·
COc1ccc2oc(=N)c(C(=O)Nc3ccc(C)cc3)cc2c1	-5	0	11	-19	·	0
CC(C)Oc1cccc(C(=O)C2CCCN(C(=O)c3cc(C(F)(F)F)[nH]n3)C2)c1 (centres undefined)	-15	0	-29*	4	·	-4
CN1CCN(C(=O)C[C@H]2CC[C@@H]3[C@H](COC[C@@H](O)CN3C(=O)Nc3ccc(Cl)cc3)O2)CC1	-5	0	-27*	-15	0	-5
O=C(C1CCCCC1)N1CC[C@@H]2[C@H](CO)Nc3ccc(C#Cc4ccc(F)cc4)cc3[C@@H]21	3	0	-3	13	22	6
Cc1nnn(-c2nonc2N)c1C(=O)NNC(=O)c1ccc(Cl)c(Cl)c1	5	0	-26*	·	5	·
Cc1cccc(/N=C/c2c(O)cc(C)oc2=O)n1	·	·	0	3	·	15*
O=C(CNC(=O)c1ccccc1F)NCCOc1ccccc1Cl	2	43*	-5	-7	2	-4
O=C(NC1CCCC1)C(c1ccsc1)N(Cc1ccccc1)C(=O)Cc1cccs1 (centres undefined)	·	·	·	22	·	·
O=C(c1cc(COc2ccc(F)cc2F)on1)N1C[C@H]2CC[C@H]1C2	-7	0	-6	-6	0	-4
C=CCn1c(CCNC(=O)c2ccccc2F)nnc1SCc1nc2ccccc2c(=O)[nH]1	·	0	4	-25	·	0
CC(C)Oc1ccc(CCc2n[nH]c(=S)n2-c2ccccc2)cc1	-5	0	-21*	-10	-1	-2
CCc1noc(C)c1C(=O)Nc1nc(-c2cccs2)cs1	8	-1	-15	11	·	15*
COc1ccc(S(=O)(=O)Nc2ccc3c(c2)CC(=O)N([C@H](C)CO)C[C@H](C)[C@@H](CN(C)Cc2ccc(Cl)c(Cl)c2)O3)cc1	·	0	-1	201*	1	0
C[C@H](CO)N1C[C@H](C)[C@H](CN(C)Cc2cccnc2)Oc2cc(C#CC3CCCCC3)ccc2S1(=O)=O	·	0	-5	-25	0	12*
COc1cc2c(cc1OC)C(c1ccc(Br)cc1)NCC2 (centres undefined)	5	0	2	·	2	-1
Cc1ccc(NC(=O)C2CCN(c3cnccn3)CC2)cc1	3	0	2	·	·	-3
CO[C@H]1CN(C)C(=O)c2ccc(NC(=O)Cc3ccccc3)cc2OC[C@H](C)NC[C@@H]1C	-6	·	-1	·	0	-4
Cc1ccc(/C=N/n2cnnc2)s1	9	·	·	4	·	·
C[C@@H]1CN([C@@H](C)CO)S(=O)(=O)c2ccc(-c3ccccc3)cc2O[C@H]1CN(C)C(=O)c1ccc2c(c1)OCO2	·	0	-10	-48	0	7
CCC(=O)N1Cc2cc(C(=O)N3CCN(C)CC3)nc(-c3cccc(-c4cccnc4)c3)c2[C@H]1CCO	3	·	-3	·	0	-2
SMILES	FN deposit inh	FGF22 binding	Ecoli rRNA inh	Statin myotox sup	E-sel inducer	SIRT5 block
Cc1cc(-c2n[nH]c(=S)n2/N=C/C(Cl)=C/c2ccccc2)n[nH]1	-1	·	·	·	·	·
CC(C)C#Cc1cnc2c(c1)C(=O)N([C@@H](C)CO)C[C@@H](C)[C@H](CN(C)C(=O)CN1CCOCC1)O2	-11	0	4	4	0	-2
CCc1ccc(/C=C2\SC(N3CCCC3)=NC2=O)cc1	4	-1	-15*	·	-1	-3
COC(=O)c1nc(Cl)c(Cl)c(N)c1Cl	4	0	0	·	·	17*
CC(C)(C)S(=O)(=O)N1Cc2cc(=O)n(Cc3ccccc3)c(CCO)c2[C@H]1CCO	-7	0	3	11	·	0
CN(CCO)c1ccc(C=NNc2ccc([N+](=O)[O-])cc2S(=O)(=O)Nc2ccccc2C(=O)O)cc1	0	·	-14*	1	0	22*
c1ccc(CN2CCOCC2)nc1	·	0	8	·	-1	·
O=C(COC(=O)c1ccccc1NCCO)NNC(=O)c1cccs1	8	0	5	-1	428*	-18
COc1ccc(NC(=O)Nc2ccc3c(c2)CC(=O)N([C@@H](C)CO)C[C@H](C)[C@H](CN(C)Cc2ccc(Oc4ccccc4)cc2)O3)cc1	·	0	-1	12	7	2
CCCC#Cc1ccc2c(c1)O[C@@H](CN(C)C(=O)NC(C)C)[C@H](C)CN([C@H](C)CO)S2(=O)=O	0	0	-3	8	0	·
CCS(=O)(=O)N1CC2(CN(Cc3cccc(Cl)c3)[C@H](CO)c3c2c2ccc(OC)cc2n3C)C1	3	0	-9	·	0	26*
CCOC(=O)c1cccc(NC(=O)CCc2ccccc2)c1	5	·	-19	0	1	-2
C[C@H](CO)N1C[C@H](C)[C@@H](CN(C)Cc2ccc(Cl)c(Cl)c2)OCCCC[C@H](C)Oc2ccc(NC(=O)NC3CCCCC3)cc2C1=O	·	-1	-1	-104	0	3
